In brackets after ≈: the same amount, converted by molar mass. Activity calls are given as the source filed them. The rule behind the calls is not given here.
Tests used:
Salmonella enteritidis [1] = test: Antibacterial activity against wild type Salmonella enteritidis 104 harboring gyrA D87Y mutant gene by CLSI method; type: functional, Salmonella enterica subsp. enterica serovar Enteritidis; settings: Salmonella enterica
Salmonella enteritidis [2] = test: Antibacterial activity against ciprofloxacin-susceptibility revert strain of Salmonella enteritidis 104 harboring gyrA D87Y/S83F mutant, parC D79N mutant, soxR E16G/R20H mutant and soxS E52K mutant gene after 20 passages by CLSI method; type: functional, Salmonella enterica subsp. enterica serovar Enteritidis; settings: Salmonella enterica
Salmonella enteritidis [3] = test: Antibacterial activity against ciprofloxacin-susceptible Salmonella enteritidis 1A-revertC2 harboring gyrA D87Y/S83F mutant, parC D79N mutant, soxR R133C/R20H mutant, soxS E52K mutant and marA I111N/H115Q mutant gene after 70 passages by CLSI method; type: functional, Salmonella enterica subsp. enterica serovar Enteritidis; settings: Salmonella enterica
Salmonella enteritidis [4] = test: Antibacterial activity against wild type Salmonella enteritidis 5408 harboring gyrA D87Y mutant gene by CLSI method; type: functional, Salmonella enterica subsp. enterica serovar Enteritidis; settings: Salmonella enterica
Salmonella enteritidis [5] = test: Antibacterial activity against ciprofloxacin-resistant Salmonella enteritidis 5408 harboring gyrA D87Y mutant, gyrB E466D mutant, parE V461G mutant and ramR G25A mutant gene after 200 passages by CLSI method; type: functional, Salmonella enterica subsp. enterica serovar Enteritidis; settings: Salmonella enterica
Salmonella enteritidis [6] = test: Antibacterial activity against Salmonella enteritidis NCTC 13349 by CLSI method; type: functional, Salmonella enterica subsp. enterica serovar Enteritidis; settings: Salmonella enterica
Salmonella enteritidis [7] = test: Antibacterial activity against ciprofloxacin-resistant Salmonella enteritidis 104 harboring gyrA D87Y/S83F mutant, soxR R20H mutant and soxS E52K mutant gene by CLSI method; settings: Salmonella enterica
Salmonella enteritidis [8] = test: Antibacterial activity against ciprofloxacin-resistant Salmonella enteritidis 104 harboring gyrA D87Y/S83F mutant, soxR R20H mutant and soxS E52K mutant gene assessed as reduction in swim motility after overnight incubation; type: functional, Salmonella enterica subsp. enterica serovar Enteritidis
Summary of the method: (§1)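 Swim assay: 1 µl of overnight culture spotted centrally on LB with 0.1% gellan gum, dried 1 h at room temperature, incubated overnight at 30°C. Visible spread measured with a ruler (mm). Reduction expressed relative to the parent strain.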

Salmonella enteritidis [9] = test: Antibacterial activity against ciprofloxacin-susceptibility revert strain of Salmonella enteritidis 104 harboring gyrA D87Y/S83F mutant, parC D79N mutant, soxR E16G/R20H mutant and soxS E52K mutant gene assessed as reduction in swim motility after overnight incubation; type: functional, Salmonella enterica subsp. enterica serovar Enteritidis; summary of the method: as §1
Salmonella enteritidis [10] = test: Antibacterial activity against ciprofloxacin-resistant Salmonella enteritidis 5408 harboring gyrA D87Y mutant, gyrB E466D mutant, parE V461G mutant and ramR G25A mutant gene assessed as reduction in swim motility after overnight incubation; type: functional, Salmonella enterica subsp. enterica serovar Enteritidis; summary of the method: as §1
Salmonella enteritidis [11] = test: Antibacterial activity against ciprofloxacin-resistant Salmonella enteritidis 104 harboring gyrA D87Y/S83F mutant, soxR R20H mutant and soxS E52K mutant gene assessed as reduction in swarm motility after overnight incubation; type: functional, Salmonella enterica subsp. enterica serovar Enteritidis
Summary of the method: (§2)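 Swarm assay: overnight LB culture pelleted, washed once, concentrated 50-fold. 2 µl spotted on LB with 0.2% gellan gum, incubated overnight at 30°C. Colony spread measured in mm. Reduction expressed relative to the parent strain.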

Salmonella enteritidis [12] = test: Antibacterial activity against ciprofloxacin-resistant Salmonella enteritidis 5408 harboring gyrA D87Y mutant, gyrB E466D mutant, parE V461G mutant and ramR G25A mutant gene assessed as reduction in swarm motility after overnight incubation; type: functional, Salmonella enterica subsp. enterica serovar Enteritidis; summary of the method: as §2
Salmonella enteritidis [13] = test: Antibacterial activity against ciprofloxacin-susceptibility revert strain of Salmonella enteritidis 104 harboring gyrA D87Y/S83F mutant, parC D79N mutant, soxR E16G/R20H mutant and soxS E52K mutant gene assessed as reduction in swarm motility after overnight incubation; type: functional, Salmonella enterica subsp. enterica serovar Enteritidis; summary of the method: as §2
Salmonella enteritidis [14] = test: Antibacterial activity against Salmonella enteritidis by CLSI method; settings: Salmonella enterica
Salmonella enteritidis [15] = test: Antibacterial activity against ciprofloxacin-resistant Salmonella enteritidis 104 harboring gyrA D87Y/S83F mutant, soxR R20H mutant and soxS E52K mutant gene after 24 hrs by spectrophotometry; type: functional, organism-based; settings: Salmonella enterica subsp. enterica serovar Enteritidis
Summary of the method: (§3)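 Growth in TSB: colony from TSA (37°C, 18 h) grown overnight in 10 ml TSB, 1 ml into 100 ml TSB, shaken aerobically at 37°C. Absorbance read hourly for 8 h, then at 24 h, by spectrophotometer.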

Salmonella enteritidis [16] = test: Antibacterial activity against ciprofloxacin-resistant Salmonella enteritidis 5408 harboring gyrA D87Y mutant, gyrB E466D mutant, parE V461G mutant and ramR G25A mutant gene after 24 hrs by spectrophotometry; type: functional, organism-based; settings: Salmonella enterica subsp. enterica serovar Enteritidis; summary of the method: as §3
Salmonella enteritidis [17] = test: Antibacterial activity against wild type Salmonella enteritidis 104 harboring gyrA D87Y mutant gene after 24 hrs by spectrophotometry; type: functional, organism-based; settings: Salmonella enterica subsp. enterica serovar Enteritidis; summary of the method: as §3
Salmonella enteritidis [18] = test: Antibacterial activity against wild type Salmonella enteritidis 5408 harboring gyrA D87Y mutant gene after 24 hrs by spectrophotometry; type: functional, organism-based; settings: Salmonella enterica subsp. enterica serovar Enteritidis; summary of the method: as §3
Salmonella enteritidis [19] = test: Antibacterial activity against ciprofloxacin-susceptibility revert strain of Salmonella enteritidis 104 harboring gyrA D87Y/S83F mutant, parC D79N mutant, soxR E16G/R20H mutant and soxS E52K mutant gene after 24 hrs by spectrophotometry; type: functional, organism-based; settings: Salmonella enterica subsp. enterica serovar Enteritidis; summary of the method: as §3
Salmonella enteritidis [20] = test: Antibacterial activity against ciprofloxacin-susceptible Salmonella enteritidis 1A-revertC2 harboring gyrA D87Y/S83F mutant, parC D79N mutant, soxR R133C/R20H mutant, soxS E52K mutant and marA I111N/H115Q mutant gene after 70 passages after 24 hrs by spectrophotometry; type: functional, organism-based; settings: Salmonella enterica subsp. enterica serovar Enteritidis; summary of the method: as §3
Salmonella enteritidis [21] = test: Antibacterial activity against ciprofloxacin-resistant Salmonella enteritidis 104 harboring gyrA D87Y/S83F mutant, soxR R20H mutant and soxS E52K mutant gene assessed as length of bacterial rods by microscopy; type: functional, Salmonella enterica subsp. enterica serovar Enteritidis
Salmonella enteritidis [22] = test: Antibacterial activity against wild type Salmonella enteritidis 104 harboring gyrA D87Y mutant gene assessed as length of bacterial rods by microscopy; type: functional, Salmonella enterica subsp. enterica serovar Enteritidis
Salmonella enteritidis [23] = test: Antibacterial activity against ciprofloxacin-resistant Salmonella enteritidis 104 harboring gyrA D87Y/S83F mutant, soxR R20H mutant and soxS E52K mutant gene assessed as width of bacterial rods by microscopy; type: functional, Salmonella enterica subsp. enterica serovar Enteritidis
Salmonella enteritidis [24] = test: Antibacterial activity against wild type Salmonella enteritidis 104 harboring gyrA D87Y mutant gene assessed as width of bacterial rods by microscopy; type: functional, Salmonella enterica subsp. enterica serovar Enteritidis
Salmonella enteritidis [25] = test: Antibacterial activity against ciprofloxacin-resistant Salmonella enteritidis 5408 harboring gyrA D87Y mutant, gyrB E466D mutant, parE V461G mutant and ramR G25A mutant gene assessed as length of bacterial rods by microscopy; type: functional, Salmonella enterica subsp. enterica serovar Enteritidis
Salmonella enteritidis [26] = test: Antibacterial activity against wild type Salmonella enteritidis 5408 harboring gyrA D87Y mutant gene assessed as length of bacterial rods by microscopy; type: functional, Salmonella enterica subsp. enterica serovar Enteritidis
Salmonella enteritidis [27] = test: Antibacterial activity against ciprofloxacin-resistant Salmonella enteritidis 5408 harboring gyrA D87Y mutant, gyrB E466D mutant, parE V461G mutant and ramR G25A mutant gene assessed as width of bacterial rods by microscopy; type: functional, Salmonella enterica subsp. enterica serovar Enteritidis
Salmonella enteritidis [28] = test: Antibacterial activity against wild type Salmonella enteritidis 5408 harboring gyrA D87Y mutant gene assessed as width of bacterial rods by microscopy; type: functional, Salmonella enterica subsp. enterica serovar Enteritidis

Compound: CCn1cc(C(=O)O)c(=O)c2ccc(C)nc21 [NALIDIXIC ACID]
- MIC (Salmonella enteritidis [1]): > 256 µg/mL
- MIC (Salmonella enteritidis [2]): > 256 µg/mL
- MIC (Salmonella enteritidis [3]): > 256 µg/mL
- MIC (Salmonella enteritidis [4]): > 256 µg/mL
- MIC (Salmonella enteritidis [5]): > 256 µg/mL
- MIC (Salmonella enteritidis [6]): 8 µg/mL (≈ 34.4 µM)
- MIC (Salmonella enteritidis [7]): > 256 µg/mL

Compound: CN(C)[C@@H]1C(O)=C(C(N)=O)C(=O)[C@@]2(O)C(O)=C3C(=O)c4c(O)cccc4[C@@](C)(O)[C@H]3C[C@@H]12 [TETRACYCLINE]
- MIC (Salmonella enteritidis [1]): 1 µg/mL (≈ 2.25 µM)
- MIC (Salmonella enteritidis [2]): 2 µg/mL (≈ 4.5 µM)
- MIC (Salmonella enteritidis [3]): 0.5 µg/mL (≈ 1.13 µM)
- MIC (Salmonella enteritidis [4]): 1 µg/mL (≈ 2.25 µM)
- MIC (Salmonella enteritidis [5]): 2 µg/mL (≈ 4.5 µM)
- MIC (Salmonella enteritidis [7]): 16 µg/mL (≈ 36 µM)

Compound: O=C(N[C@H](CO)[C@H](O)c1ccc([N+](=O)[O-])cc1)C(Cl)Cl [CHLORAMPHENICOL]
- MIC (Salmonella enteritidis [1]): 2 µg/mL (≈ 6.19 µM)
- MIC (Salmonella enteritidis [2]): 8 µg/mL (≈ 24.8 µM)
- MIC (Salmonella enteritidis [3]): 2 µg/mL (≈ 6.19 µM)
- MIC (Salmonella enteritidis [4]): 4 µg/mL (≈ 12.4 µM)
- MIC (Salmonella enteritidis [5]): 16 µg/mL (≈ 49.5 µM)
- MIC (Salmonella enteritidis [7]): 128 µg/mL (≈ 396 µM)

Compound: O=C(O)c1cn(C2CC2)c2cc(N3CCNCC3)c(F)cc2c1=O [CIPROFLOXACIN]
- inhibition (INH) (Salmonella enteritidis [8]): 66%
- inhibition (INH) (Salmonella enteritidis [9]): 90%
- inhibition (INH) (Salmonella enteritidis [10]): 93%
- inhibition (INH) (Salmonella enteritidis [11]): 36%
- inhibition (INH) (Salmonella enteritidis [12]): 46%
- inhibition (INH) (Salmonella enteritidis [13]): 36%
- MIC (Salmonella enteritidis [14]): 0.12 µg/mL (≈ 0.362 µM)
- Activity (Salmonella enteritidis [15]): inactive
- Activity (Salmonella enteritidis [16]): inactive
- Activity (Salmonella enteritidis [17]): Active
- Activity (Salmonella enteritidis [18]): Active
- Activity (Salmonella enteritidis [19]): Active
- Activity (Salmonella enteritidis [20]): Active
- Activity (Salmonella enteritidis [21]): 1.16 um
- Activity (Salmonella enteritidis [22]): 1.02 um
- Activity (Salmonella enteritidis [23]): 0.45 um
- Activity (Salmonella enteritidis [24]): 0.43 um
- Activity (Salmonella enteritidis [25]): 1 um
- Activity (Salmonella enteritidis [26]): 1.1 um
- Activity (Salmonella enteritidis [27]): 0.51 um
- Activity (Salmonella enteritidis [28]): 0.46 um

Compound: CC1(C)S[C@@H]2[C@H](NC(=O)[C@H](N)c3ccccc3)C(=O)N2[C@H]1C(=O)O [AMPICILLIN]
- MIC (Salmonella enteritidis [1]): 1 µg/mL (≈ 2.86 µM)
- MIC (Salmonella enteritidis [2]): 4 µg/mL (≈ 11.4 µM)
- MIC (Salmonella enteritidis [3]): 0.5 µg/mL (≈ 1.43 µM)
- MIC (Salmonella enteritidis [4]): 1 µg/mL (≈ 2.86 µM)
- MIC (Salmonella enteritidis [5]): 4 µg/mL (≈ 11.4 µM)
- MIC (Salmonella enteritidis [7]): 16 µg/mL (≈ 45.8 µM)

Reference: ChEMBL document CHEMBL1240355 (2010)
